From ChEMBL document CHEMBL1132271, “1-Benzopyran-4-one antioxidants as aldose reductase inhibitors” (J Med Chem, 1999) come the findings set out here.

In general, inhibition refers to the percentage by which the read-out fell short of the control. The term IC50 denotes the concentration that gives 50% inhibition. A high value points to a need for much substance. Usually pKa stands for the negative logarithm of the acid dissociation constant. A high value points to a weaker acid or stronger base.

Data set [1] deals with Aldo-keto reductase family 1 member B1 (Bos taurus) (UniProt P16116). Put plainly: The compound was tested for Inhibitory effect uM. The settings on record: concentration not given here.
Data set [2] addresses T1, Aldo-keto reductase family 1 member B1 (Bos taurus, UniProt P16116). Put plainly: Inhibition of ALR2 (aldose reductase) of bovine lens. In a few lines: (§1)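 ALR2 partly purified from bovine lens (DEAE chromatography), 3.5 mU/mL. Run at 37 °C with 4.7 mM D,L-glyceraldehyde and 0.11 mM NADPH in 0.25 M sodium phosphate pH 6.80 with 0.38 M ammonium sulfate. Inhibitor added in DMSO, 1% final. Blank without substrate.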

Data set [3] deals with T1, Aldo-keto reductase family 1 member B1. The data set can be described thus: Inhibition of Aldose reductase 2 of bovine lens. Summed up:
as §1

Data set [4] in a line: The compound was tested for the pKa (+/-SD) values at 25 degree C. It is filed as physicochemical. Summed up: (§2)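 Compound solution added to buffers at ionic strength 0.1 M, pH stepped by 0.25 unit. UV–vis spectra recorded and pH measured with a calibrated electrode. pKa calculated from absorbance change at λmax of the dissociated form, then corrected for ionic strength.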

In data set [5] the test system is Aldo-keto reductase family 1 member A1, aldehyde reductase ALR1 (Bos taurus). Put plainly: The compound was tested for Inhibitory effect uM. The settings on record: concentration not given here.
Data set [6] can be described thus: Proton dissociation constant pKa was determined at 25 degree C. It is filed as physicochemical. In a few lines:
as §2

Data set [7] concerns the target T2, Aldo-keto reductase family 1 member A1 (Bos taurus, UniProt Q3ZCJ2). The data set can be described thus: The compound was tested for Inhibitory effect against Aldose reductase 1 in bovine kidneys. In a few lines: (§3)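 Run at 37 °C with 20 mM D-glucuronate and 0.12 mM NADPH in 0.1 M sodium phosphate pH 7.20. Inhibitor added in DMSO, 1% final. Blank without substrate.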

For data set [8], the target named is Aldo-keto reductase family 1 member B1 (Bos taurus) (UniProt P16116). The data set can be described thus: (§4) Compound was tested for Ratio of IC50(ALR1)/(ALR2). In a few lines:
(§5)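 Ratio of IC50 values. ALR1 (bovine kidney; 20 mM D-glucuronate, 0.12 mM NADPH, pH 7.20) and ALR2 (bovine lens; 4.7 mM D,L-glyceraldehyde, 0.11 mM NADPH, pH 6.80). Both enzymes at 3.5 mU/mL, 37 °C, 1% DMSO. IC50 from log dose–inhibition curves in duplicate.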

Data set [9] shares this target. The data set can be described thus: The compound was tested for Inhibitory effect against ALR2 in bovine lenses at 77 uM. It is filed as tissue-based. The settings on record: Lens of camera-type eye. In a few lines:
as §1

In data set [10] the test system is Liposome. The data set can be described thus: Antioxidant action tested inAAPH-induced malondialdehyde (MDA) liposomes after 40 min. It counts as functional, subcellular. Summed up:
(§6)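 Lipid (LA, 2 mg/mL) suspended in 50 mM Tris pH 7.4 and extruded into micelles with test antioxidant at 0.2 mM final. Peroxidation started with AAPH (10 mM), 37 °C in shaking water bath. Aliquots taken at intervals, mixed with 20% TCA, then 0.67% TBA, boiled 10 min, hexane-extracted. MDA read at 535 nm (ε 1.49×10^5). Means ± SE.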

Data set [11] concerns Liposome. The data set can be described thus: Antioxidant action tested in AAPH-induced malondialdehyde (MDA) liposomes after 30 min. It is filed as functional. In a few lines:
as §6

Data set [12] concerns Liposome. Put plainly: Antioxidant action tested in AAPH-induced malondialdehyde (MDA) liposomes after 5 min. It counts as functional. Summed up:
as §6

Data set [13] deals with Liposome. Put plainly: Antioxidant action tested in AAPH-induced malondialdehyde (MDA) liposomes after 60 min. It counts as functional. In a few lines: as §6
The test system of data set [14] is Liposome. The data set can be described thus: Antioxidant action tested in AAPH-induced malondialdehyde (MDA) liposomes after 15 min. It is filed as functional. Summed up:
as §6

Data set [15] in a line: as §4. In a few lines: as §5
The target of data set [16] is T2, Aldo-keto reductase family 1 member A1. The data set can be described thus: The compound was tested for Inhibitory effect against ALR1 in bovine kidneys. It counts as tissue-based, Kidney. Summed up: as §3
The subject of data set [17] is Liposome. Put plainly: Antioxidant action tested in AAPH-induced malondialdehyde (MDA) of liposomes after 15 min. It counts as functional. Summed up: as §6
The test system of data set [18] is Liposome. Put plainly: Antioxidant action tested in AAPH-induced malondialdehyde (MDA) of liposomes after 30 min. It counts as functional. In a few lines:
as §6

For data set [19], the system named is Liposome. The data set can be described thus: Antioxidant action tested in AAPH-induced malondialdehyde (MDA) of liposomes after 40 min. It is filed as functional. Summed up: as §6
In data set [20] the test system is Liposome. Put plainly: Antioxidant action tested in AAPH-induced malondialdehyde (MDA) of liposomes after 5 min. It is filed as functional. In a few lines: as §6
The subject of data set [21] is Liposome. Put plainly: Antioxidant action tested in AAPH-induced malondialdehyde (MDA) of liposomes after 60 min. It counts as functional. Summed up:
as §6

T2 sequence (Q3ZCJ2 2-325 limits assumed): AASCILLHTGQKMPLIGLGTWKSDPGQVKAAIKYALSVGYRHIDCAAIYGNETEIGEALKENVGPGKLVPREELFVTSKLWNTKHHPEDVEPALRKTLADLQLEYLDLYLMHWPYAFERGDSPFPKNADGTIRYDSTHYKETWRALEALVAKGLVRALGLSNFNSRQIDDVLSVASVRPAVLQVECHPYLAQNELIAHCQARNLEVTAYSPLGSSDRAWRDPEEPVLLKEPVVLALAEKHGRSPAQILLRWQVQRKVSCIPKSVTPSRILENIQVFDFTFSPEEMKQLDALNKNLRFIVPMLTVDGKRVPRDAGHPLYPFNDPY

For the molecule `O=c1cc(-c2ccccc2)oc2cccc(O)c12`, the inhibition in data set [1] amounted to 0%.

`O=c1cc(-c2ccc(O)c(O)c2)oc2cc(O)cc(O)c12` [LUTEOLIN] gave an IC50 in [2] of 9.57 µM.

The molecule `O=c1cc(Cc2ccc3ccccc3c2)oc2cc(O)ccc12` showed an IC50 in data set [3] of 22.3 µM.

In data set [4], `O=c1cc(-c2ccccc2)oc2cc(O)c([N+](=O)[O-])cc12` showed a pKa of 5.3. This molecule came in with an IC50 in data set [2] of 3.87 µM. Further, the inhibition in data set [5] was found to be 27.5%.

In data set [3], `O=c1c(Cc2ccccc2)c(Cc2ccc(O)cc2)oc2cc(O)ccc12` came in with an IC50 of 14.2 µM.

For `COc1ccc2oc(Cc3ccc(O)cc3)cc(=O)c2c1`, in data set [1], the inhibition was determined as 40%.

In [6], `COc1ccc(Cc2cc(=O)c3ccc(O)cc3o2)cc1` had a pKa of 7.35. In addition, the IC50 in data set [7] came out at 16.6 µM; in data set [3] it was 7.01 µM. Also, the Ratio in [8] worked out at 2.4.

As for `COc1ccc(Cc2cc(=O)c3ccc(OC)cc3o2)cc1`, the inhibition in [1] is 0%.

In data set [9], `COc1ccc2c(=O)c(Cc3ccc(O)cc3)coc2c1` showed an inhibition of 18%.

Regarding `O=c1cc(Cc2ccccc2)oc2cc(O)ccc12`, the results for the IC50 in data set [7] and in data set [3] were 39.2 µM and 6.61 µM, respectively. Also, the Ratio in data set [8] was 5.9.

As for `O=c1cc(Cc2ccc(O)cc2)oc2cc(O)ccc12`, the IC50 in data set [7] was found to be 16.8 µM; in data set [3], 2.5 µM. In addition, the Ratio in data set [8] amounted to 6.7. In addition, the Activity turned out to be 2.1 nM ml-1 in data set [10]; 1.9 nM ml-1 in data set [11]; 2.02 nM ml-1 in data set [12]; 1.81 nM ml-1 in data set [13]; 1.95 nM ml-1 in [14].

Turning to `O=C(O)Cc1ccc2c(=O)cc(Cc3ccc(O)cc3)oc2c1`, the IC50 in [7] stood at 128 µM; in data set [3] it was 1.3 µM. Further, the Ratio in data set [8] turned out to be 98.5.

On to `COc1ccc2c(=O)cc(Cc3ccc(O)cc3)oc2c1`, for which the inhibition in data set [1] amounted to 37%.

As for `O=c1cc(Cc2ccc(O)c(O)c2)oc2cc(O)ccc12`, the Ratio in data set [15] came to 4.2. Further, the IC50 turned out to be 13.2 µM in data set [16] and 3.14 µM in data set [2]. For the same molecule, the Activity in data set [17] came out at 1.18 nM ml-1; in [18], 1.07 nM ml-1; in data set [19], 0.852 nM ml-1; in data set [20], 0.935 nM ml-1; in data set [21], 1.53 nM ml-1.

In the case of `O=c1c(Cc2ccc(-c3ccccc3)cc2)c(Cc2ccc(O)cc2)oc2cc(O)ccc12`, the inhibition in [1] was 0%.

In turn, `O=c1cc(-c2ccc(O)c(O)c2)oc2cc(O)ccc12` displayed an IC50 in [2] of 6.52 µM.

As to `O=c1c(O)c(-c2ccccc2)oc2ccccc12`, the inhibition in data set [1] was found to be 0%.

The molecule `Cc1oc2cc(O)ccc2c(=O)c1Cc1ccc(O)cc1` came in with an IC50 in data set [3] of 85.7 µM.

`O=C(O)c1ccc2c(=O)cc(Cc3ccc(O)cc3)oc2c1` displayed an IC50 in data set [3] of 10.9 µM. Against the preceding molecule, the IC50 is about 7.9-fold lower.

In the case of `COc1ccc2c(=O)cc(-c3ccccc3)oc2c1`, the inhibition in [1] was found to be 32%.

For `O=c1cc(CCCc2ccc(O)cc2)oc2cc(O)ccc12`, it took 29.4 µM to reach half-maximal inhibition in [3] (IC50).

Turning to `O=c1cc(Cc2ccc(O)cc2)oc2ccc(O)cc12`, the pKa in [6] amounted to 8.89. In data set [3], 13.1 µM corresponded to half-maximal inhibition (IC50). In addition, the Activity is 1.46 nM ml-1 in [18]; 1.29 nM ml-1 in data set [19]; 1.19 nM ml-1 in data set [20]; 1.27 nM ml-1 in data set [13]; 1.54 nM ml-1 in data set [14].

In the case of `O=c1ccoc2cc(O)ccc12`, the figures for the IC50 in data set [7] and in data set [3] were 114 µM and 137 µM, respectively. In addition, the Ratio in data set [8] amounted to 1.

Regarding `Cc1cc(C(C)(C)C)c(O)c(C(C)(C)C)c1`, the Activity in data set [17] amounted to 1.33 nM ml-1; in data set [18], 1.33 nM ml-1; in data set [19], 1.23 nM ml-1; in data set [20] it was 1.62 nM ml-1; in [21], 0.937 nM ml-1.

Regarding `O=c1cc(CCc2ccc(O)cc2)oc2cc(O)ccc12`, the half-maximal inhibitory concentration (IC50) in data set [3] stood at 41 µM.

`O=c1cc(C(c2ccccc2)c2ccccc2)oc2cc(O)ccc12` returned an IC50 in [3] of 10.9 µM.

`O=c1c(Cc2ccc(O)cc2)coc2cc(O)ccc12` came in with an IC50 in data set [2] of 60.5 µM.
